An excerpt weighted towards active compounds, which were near 4.1% of everything screened.
hERG protect – hERG (human) protection from proarrhythmic block; 310,000 tested, 0.51% active; activation (rescue from dofetilide block), less the hit threshold, % at 10 µM; Q12809; AID 1511; CHO-hERG, FluxOR thallium flux, dofetilide IC70 present;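 active means activation above the mean of controls blocked by dofetilide plus 5 SD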;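 further: thallium influx through hERG after potassium depolarization seen as dye fluorescence rise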
Target sequence (Q12809 whole entry, looked up): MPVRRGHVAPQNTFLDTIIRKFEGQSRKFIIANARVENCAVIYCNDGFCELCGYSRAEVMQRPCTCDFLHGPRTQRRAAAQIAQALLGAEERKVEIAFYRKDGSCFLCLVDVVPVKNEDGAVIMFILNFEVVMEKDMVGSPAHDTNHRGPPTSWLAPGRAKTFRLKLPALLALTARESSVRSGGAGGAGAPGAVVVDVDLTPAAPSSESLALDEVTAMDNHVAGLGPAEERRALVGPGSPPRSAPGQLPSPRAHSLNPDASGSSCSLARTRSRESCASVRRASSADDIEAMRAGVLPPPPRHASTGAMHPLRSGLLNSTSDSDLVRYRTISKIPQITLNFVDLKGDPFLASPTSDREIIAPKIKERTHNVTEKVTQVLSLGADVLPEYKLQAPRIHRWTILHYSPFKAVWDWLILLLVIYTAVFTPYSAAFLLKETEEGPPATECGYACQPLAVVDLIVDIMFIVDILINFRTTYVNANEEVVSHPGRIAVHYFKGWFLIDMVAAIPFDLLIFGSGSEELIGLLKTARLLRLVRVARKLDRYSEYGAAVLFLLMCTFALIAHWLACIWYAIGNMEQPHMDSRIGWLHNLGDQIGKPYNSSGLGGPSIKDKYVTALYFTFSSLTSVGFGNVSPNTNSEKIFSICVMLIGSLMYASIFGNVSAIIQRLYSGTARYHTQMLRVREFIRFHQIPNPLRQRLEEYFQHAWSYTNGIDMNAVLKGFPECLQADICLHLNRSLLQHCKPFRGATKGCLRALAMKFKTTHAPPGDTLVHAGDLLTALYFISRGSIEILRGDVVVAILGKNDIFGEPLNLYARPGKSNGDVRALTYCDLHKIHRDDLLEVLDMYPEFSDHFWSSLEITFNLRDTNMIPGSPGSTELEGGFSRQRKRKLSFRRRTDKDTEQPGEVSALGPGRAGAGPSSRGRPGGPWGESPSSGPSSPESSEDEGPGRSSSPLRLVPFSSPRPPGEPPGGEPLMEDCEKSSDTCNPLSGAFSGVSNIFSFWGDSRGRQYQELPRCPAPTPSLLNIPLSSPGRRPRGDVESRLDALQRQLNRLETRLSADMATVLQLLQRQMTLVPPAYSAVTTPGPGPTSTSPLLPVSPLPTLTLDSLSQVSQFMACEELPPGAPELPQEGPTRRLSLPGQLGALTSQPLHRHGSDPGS
KCNK3 inh – human KCNK3 channel inhibition, primary screen; O14649; CHO-KCNK3 thallium flux, FluxOR fluorescence; hits give low values; B-score at 10 µM; 340,000 tested, 0.84% active; AID 602410;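 active means B-score under library mean minus 4 SD, starting fluorescence ratio at most library mean plus 5 SD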;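 further: more negative B-score means stronger inhibition of thallium flux through KCNK3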
KCNK9 block – inhibitors of human KCNK9 two-pore domain potassium channel; Q9NPC2; HEK293 KCNK9, FluxOR thallium flux fluorescence; hits give low values; AID 488922; B-score at 10 µM; 310,000 tested, 1.2% active;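 active means ratio B-score over 3 SD below the library mean, with starting fluorescence within 5 SD of its mean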;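 further: negative B-score means less thallium flux so channel inhibition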
KCC2 mod – modulates chloride dependent transport by human KCC2 | B-score of Tl+ flux slope (higher = more flux/activation; lower = inhibition) at 10 µM | KCC2 cells, thallium flux FluoZin-2 fluorescence | 190,000 tested, 2.2% active;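 active means thallium flux slope and its plate-corrected score both differing from the plate sample mean at a set confidence after two filtering rounds, in either direction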;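 further: slope of fluorescence scaled to starting intensity during 10 to 20 s after thallium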
KCNQ1 act – potentiates or activates the human KCNQ1 potassium channel | P51787 | CHO-K1 KCNQ1, thallium flux FluxOR fluorescence; hits give high values | B-score at 10 µM | 310,000 tested, 0.35% active | AID 2648;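 active means fluorescence ratio B-score, a plate-corrected score, at least three library SD, with initial intensity B-score within 5 SD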
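Test system: CHO-K1 cells stably expressing KCNQ1 / Medium: assay buffer / Also added: depolarizing K+/Tl+ stimulus, K2SO4 and Tl2SO4 each 12.5 mM in 5x stock / Incubation: 90 min dye loading and 20 min compound exposure, both at room temperature / Signal: thallium influx via FluxOR fluorescence, kinetic imaging / Evaluation: B score of baseline-normalized fluorescence ratio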
KCNQ1 inh – blocks the human KCNQ1 potassium channel. P51787. CHO-K1 KCNQ1, FluxOR thallium flux fluorescence; hits give high values. B-score at 10 µM. 310,000 tested, 1.3% active. AID 2642;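 active means compounds whose thallium flux B-score, printed positive for inhibition, exceeds three library SD while starting fluorescence stays within three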;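 further: channel opened by potassium depolarization with thallium stimulus after 20 min compound exposure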
KCC2 secondary – confirmation of human KCC2 transport modulators. shares compounds with KCC2 mod. HEK293-KCC2, thallium flux, FluoZin2 fluorescence; hits give high values. normalised thallium flux (F/F0 slope) at 10 µM. 3,700 tested, 15% active. AID 1713;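 active means thallium flux slope above the same plate's solvent-only control mean plus 3 SD; inconclusive means the two replicate wells disagree; inactive means no significant difference from solvent-only control wells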
KCC2 bumet counter – bumetanide-insensitive thallium flux in KCC2 cells with ouabain, counter-screen. HEK293-KCC2 + bumetanide/ouabain, thallium flux FluoZin2; hits give high values. shares compounds with KCC2 mod. 3,700 tested, 49% active. normalized thallium flux at 10 µM. AID 1714;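 active means thallium entry rate above the same plate's blocked-transporter control wells by more than 3 SD; inconclusive means the two repeat wells disagree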;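 further: raw slope of fluorescence over initial fluorescence between 10 and 20 s after thallium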
KCC2 sec2 – KCC2 (human) modulation, second secondary assay; normalized thallium flux at 10 µM; shares compounds with KCC2 mod; HEK293-KCC2, thallium flux FluoZin2 fluorescence; actives lie on both sides; F/F0 rise rate, 10–20 s post-thallium; 3,700 tested, 23% active; AID 1715;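 active means thallium flux slope more than 3 SD above or below the plate's solvent-only control mean, mostly below; inconclusive means the two repeat wells disagreed; inactive means no significant shift from solvent-only controls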;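 further: raw slope with 0.1% DMSO as baseline and bumetanide as block control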
HEK293 Tl flux – counter-screen for KCC2 modulators: effect in parental HEK293 cells; shares compounds with KCC2 mod; thallium flux FluoZin2, ouabain; baseline-ratio fluorescence slope, 10–20 s after thallium; thallium flux rate (normalised fluorescence) at 10 µM; 3,700 tested, 46% active; AID 1716;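 active means thallium flux rate significantly above the same plate's solvent-only control wells, beyond their mean plus 3 SD; inconclusive means the two replicate wells gave conflicting results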
KCC2 retest ouab – KCC2 (human) modulation, ouabain retest | shares compounds with KCC2 mod | HEK293-KCC2, thallium flux FluoZin2 fluorescence; bidirectional: low = inhibitor, high = activator | raw Tl+ flux slope (below DMSO = inhibition, above = activation) at 10 µM | 3,700 tested, 48% active | AID 1717;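 active means thallium flux slope beyond 3 SD from same-plate DMSO control mean in most replicates, usually higher, sometimes lower; inconclusive means repeat tests gave conflicting results; inactive means no significant difference from controls in most replicates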;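 further: slope of initial-normalized fluorescence between seconds 10 and 20 after thallium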
HEK counter2 – parental HEK flux effect, counter-screen 2. shares compounds with KCC2 mod. HEK293 parental, thallium flux FluoZin-2 fluorescence slope. thallium flux slope at 10 µM. 3,700 tested, 33% active;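 active means thallium flux slope above the same plate's solvent-control mean plus 3 SD in both duplicate wells; inconclusive means duplicate wells that disagreed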;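 further: run without ouabain in cells lacking the KCC2 cotransporter; slope of fluorescence scaled to its starting value between 10 and 20 s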
* marks the source's active call; other numbers are inactive results; i = inactive; ? = inconclusive; nt = no result shown.

SMILES	hERG protect	KCNK3 inh	KCNK9 block	KCC2 mod	KCNQ1 act	KCNQ1 inh	KCC2 secondary	KCC2 bumet counter	KCC2 sec2	HEK293 Tl flux	KCC2 retest ouab	HEK counter2
COc1ccc(N(CC(=O)NC2CCCCCC2)S(=O)(=O)c2ccccc2)cc1Cl	-4	i	i	nt	i	i	nt	nt	nt	nt	nt	nt
COC(=O)c1cc(OC)c(OC)cc1NC(=S)N1CCN(C)CC1	-5	i	i	nt	i	i	nt	nt	nt	nt	nt	nt
N#Cc1c(NC(=S)NC(=O)Cc2cccs2)sc2c1CCCCC2	-14	i	i	7.4*	i	i	0.0086	0.02*	0.028	0.0093*	?	0.0099
N#Cc1cccc(NS(=O)(=O)c2ccccc2Cl)c1	nt	i	nt	nt	nt	nt	nt	nt	nt	nt	nt	nt
Cc1cc(NC(=O)CSc2nc(C(C)C)nc3sc(C)c(C)c23)no1	-7	i	i	9.3*	i	i	?	0.034*	0.038	0.017*	?	0.012*
CC(C)Cn1c(-c2csc3c2CCCC3)n[nH]c1=S	-11	i	i	4.8*	i	i	0.011	0.033*	0.031	0.011*	0.029*	0.01
Cc1c(-c2ccccc2)oc2c(C(=O)OCC(=O)Nc3ccc(C(N)=O)cc3)cccc2c1=O	-22	i	i	-5*	i	i	0.0092	0.0054	0.033	?	0.016*	0.011
CCOC(=O)Cc1csc(NC(=S)NC(=O)c2cc(OC)cc(OC)c2)n1	1	i	i	26*	i	i	0.015*	0.034*	0.03	0.023*	0.065*	0.012*
Cc1ccc(/C=N/n2c(-c3ccco3)n[nH]c2=S)s1	-14	i	i	2.1	i	i	nt	nt	nt	nt	nt	nt
Cc1coc2cc3oc(=O)c(CC(=O)N[C@@H](CC(C)C)C(=O)O)c(C)c3cc12	-3	i	i	nt	i	i	nt	nt	nt	nt	nt	nt
S=C(NCc1cccc(Cl)c1)NCc1ccco1	-7	i	i	nt	i	i	nt	nt	nt	nt	nt	nt
CCC(Sc1ncnc2sc(C)c(C)c12)C(=O)OC (configuration not stated)	-6	i	i	nt	i	i	0.026*	0.056*	0.046*	0.042*	0.044*	0.036*
COC(=O)c1ccc(N2CCN(c3ccccc3)CC2)nc1	-6	i	i	nt	i	i	nt	nt	nt	nt	nt	nt
C[C@@H](C(=O)O)[C@H]1C[C@]1(C)[C@H](NC(=O)OCc1ccccc1)c1ccccc1	-7	i	i	0.15	i	i	nt	nt	nt	nt	nt	nt
C=CCNC(=O)c1c(CSc2ccc(Cl)cc2)noc1C(=O)NCCC	-5	i	i	nt	i	i	nt	nt	nt	nt	nt	nt
Cc1nc(Nc2ccc3c(c2)OCCO3)c2c(C)c(C)sc2n1	-1	i	i	7.1*	i	i	0.0056	0.021*	0.039*	0.019*	0.031*	0.021*
COc1cc(C(=O)NCc2nnc(SCC(=O)NC3CCCCC3)o2)cc(OC)c1OC	-5	i	i	nt	i	i	nt	nt	nt	nt	nt	nt
CC(Oc1ccccc1F)C(=O)NNC(=O)c1cc2ccccc2o1 (configuration not stated)	-6	i	i	nt	i	i	0.0072	0.028*	0.034	0.022*	0.03*	0.016*
C=C(C)c1cccc(C(C)(C)NC(=O)N2CCC(C(N)=O)CC2)c1	-3	i	i	-3.2*	i	i	0.0066	?	0.034	0.0081	0.019	0.012
CC(C)(C)c1ccc(COc2ccsc2C(=O)O)cc1	-5	i	i	-2.8*	i	i	0.01	0.0072	0.029	0.0075	0.019	?
Cc1c(O)c2ccccc2oc1=O	-7	i	i	0.054	i	i	nt	nt	nt	nt	nt	nt
O=C(CSc1c(Cl)cccc1Cl)N1CCC(c2nc3ccccc3s2)CC1	-6	i	i	-1.1	i	i	nt	nt	nt	nt	nt	nt
NC(=O)CSc1nc2cc(S(=O)(=O)N3CCOCC3)ccc2o1	nt	i	nt	nt	nt	nt	nt	nt	nt	nt	nt	nt
O=C(NC1(Cc2ccccc2)CCN(Cc2ccc(-c3ccccc3)cc2)C1=O)c1ccccc1 (configuration not stated)	nt	i	nt	nt	nt	nt	nt	nt	nt	nt	nt	nt
COc1c(C)cc(C(=O)C2CCCN(C(=O)c3cc(C)nc(C)n3)C2)cc1C (configuration not stated)	-9	i	i	0.2	i	i	nt	nt	nt	nt	nt	nt
SMILES	hERG protect	KCNK3 inh	KCNK9 block	KCC2 mod	KCNQ1 act	KCNQ1 inh	KCC2 secondary	KCC2 bumet counter	KCC2 sec2	HEK293 Tl flux	KCC2 retest ouab	HEK counter2
CC(NC(=O)c1ccc(Cn2cc([N+](=O)[O-])cn2)o1)c1ccccc1 (configuration not stated)	-6	i	i	-0.29	i	i	nt	nt	nt	nt	nt	nt
CCOC(=O)c1ccc(Oc2nc(N(C)C)nc(N(C)C)n2)cc1	-1	i	i	nt	i	i	nt	nt	nt	nt	nt	nt
Cc1ccnc(NC(=O)c2cccc(S(=O)(=O)N3CCCc4ccccc43)c2)c1	-9	i	i	nt	i	i	nt	nt	nt	nt	nt	nt
CN1N=C(N)c2cn(C3OC(COP(=O)(O)O)C(O)C3O)c3ncnc1c23 (configuration not stated)	nt	i	nt	nt	nt	nt	nt	nt	nt	nt	nt	nt
CCCCc1c(O)nc(SCC(=O)c2ccccc2)n(-c2ccccc2C)c1=O	-19	i	i	-0.86	i	i	nt	nt	nt	nt	nt	nt
CS(=O)(=O)c1ccc(Cl)c(NC(=O)COC(=O)CCN2C(=O)C3CC=CCC3C2=O)c1 (configuration not stated)	nt	i	nt	nt	nt	nt	nt	nt	nt	nt	nt	nt
CS(=O)(=O)N(CC(=O)O)c1ccc(C23CC4CC(CC(C4)C2)C3)cc1	-7	i	i	nt	i	i	nt	nt	nt	nt	nt	nt
O=C(NCCc1ccc(Cl)cc1)C1CCN(S(=O)(=O)N2CCCC2)CC1	-2	i	i	-6.7*	i	i	0.0068	0.0047	0.028	0.0078	0.019	0.011
O=c1[nH]cc(N=Cc2cc([N+](=O)[O-])ccc2O)c(=O)[nH]1	-14	nt	i	nt	i	i	nt	nt	nt	nt	nt	nt
N#C/C(=C(/O)COc1ccccc1)c1nc2ccccc2s1	-16	i	i	-5.4*	i	i	?	0.0046	0.022*	0.0077	0.017	0.01

Assay outcomes: PubChem BioAssay, several laboratories
